Data published in ChEMBL document CHEMBL3217467, “A structure-activity relationship study on multi-heterocyclic molecules: two linked thiazoles are required for cytotoxic activity” (Medchemcomm, 2013).
The source made the active and inactive calls. The rule behind the calls is not given here.

Experiments:
[1] = tested on: HCT-116; assay: Cytotoxicity against human HCT116 cells assessed as growth inhibition after 72 hrs by CCK8 assay; type: functional, cell-based; conditions: HCT-116, 72 h
Method in brief: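 HCT-116 cells seeded at 3000/well in DMEM with 10% FBS and left 24 h to adhere at 37°C in CO2. They were then exposed for 72 h to 1, 2, 5, 10, 20, 30 and 40 μM, with 1% DMSO and media-only controls. Readout was CCK-8 reduction, 1 h, absorbance at 450 nm. IC50 was taken from log concentration versus % survival curves; three experiments, quadruplicate points.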

[2] = tested on: HCT-116; assay: Cytotoxicity against human HCT116 cells assessed as growth inhibition at 40 uM after 72 hrs by CCK8 assay; type: functional; conditions: HCT-116, 72 h, read-out: GI
Method in brief: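 HCT-116 cells seeded at 3000/well in DMEM with 10% FBS and allowed 24 h at 37°C in CO2. They were then treated 72 h at a single 40 uM concentration, with media-only and 1% DMSO controls. Fresh serum-free medium plus CCK-8 was added for 1 h at 37°C, and absorbance read at 450 nm as % cell survival.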

[3] = tested on: HCT-116; assay: Induction of apoptosis in human HCT116 cells assessed as nuclear condensation at 10 uM after 24 hrs by Hoechst 33342 staining based microscopic analysis; type: functional
Method in brief: (§1)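 HCT 116 cells were plated at 20,000 per dish 24 h before treatment, then given 10 μM compound or 1% (v/v) DMSO control for 24 h. They were fixed in 1.5% glutaraldehyde in PBS for 1 h, washed with PBS, stained with 5 μg/ml Hoechst 33342 and imaged by confocal microscopy.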

[4] = tested on: HCT-116; assay: Induction of apoptosis in human HCT116 cells assessed as intact plasma membranes at 10 uM after 24 hrs by Hoechst 33342 staining based microscopic analysis; type: functional, cell-based; method in brief: as §1
[5] = tested on: HCT-116; assay: Induction of apoptosis in human HCT116 cells assessed as chromatin condensation at 10 uM after 24 hrs by Hoechst 33342 staining based microscopic analysis; type: functional, cell-based; method in brief: as §1
[6] = tested on: HCT-116; assay: Induction of apoptosis in human HCT116 cells assessed as plasma membrane budding at 10 uM after 24 hrs by Hoechst 33342 staining based microscopic analysis; type: functional, cell-based; method in brief: as §1
[7] = tested on: HCT-116; assay: Induction of apoptosis in human HCT116 cells assessed as cell shrinkage and nuclear condensation at 10 uM after 24 hrs by Hoechst 33342 staining based microscopic analysis; type: functional; method in brief: as §1

SMILES | IC50 [1] [µM] | inhibition of growth at 40 µM [2] [%] | Activity [3] [%] | Activity [4] | Activity [5] | Activity [6] | Activity [7] [%]
COC(=O)c1nc(-c2csc(-c3csc(-c4coc(-c5coc([C@@H](NC(=O)OC(C)(C)C)[C@@H](C)OC(C)(C)C)n5)n4)n3)n2)oc1-c1ccccc1 | 18.2 | > 50 | – | – | – | – | –
CCOC(=O)c1csc(-c2coc(-c3coc([C@@H](NC(=O)OC(C)(C)C)[C@@H](C)OC(C)(C)C)n3)n2)n1 | – | – | 12 | Active | Active | inactive | –
COC(=O)c1nc(-c2csc(-c3csc(-c4csc(-c5csc([C@@H](NC(=O)OC(C)(C)C)[C@@H](C)OC(C)(C)C)n5)n4)n3)n2)oc1-c1ccccc1 | 18.7 | > 50 | – | – | – | – | –
CCOC(=O)c1csc(-c2csc([C@@H](NC(=O)OC(C)(C)C)[C@@H](C)OC(C)(C)C)n2)n1 | 19.4 | > 50 | – | – | – | – | –
CCOC(=O)c1csc(-c2csc(-c3csc([C@@H](NC(=O)OC(C)(C)C)[C@@H](C)OC(C)(C)C)n3)n2)n1 | 26.5 | > 50 | – | Active | Active | inactive | 30
COC(=O)c1coc(-c2coc([C@@H](NC(=O)OC(C)(C)C)[C@@H](C)OC(C)(C)C)n2)n1 | > 100 | – | – | – | – | – | –
